According to article PMC3972761 (Chemistry & biology, 2008):
Marks after values point to notes of the source that are not given here.

Tests used:
[1] = molecular target: T1, purified hMGL (Homo sapiens, UniProt Q99685); test: Inhibition of purified hMGL at fixed inhibitor:hMGL molar ratios; assay type: biochemical; details: for hMGL Inhibition (%) 10 min: 50 μM AHMMCE, 1 hr preincubation
T1 sequence (Q99685 1-303): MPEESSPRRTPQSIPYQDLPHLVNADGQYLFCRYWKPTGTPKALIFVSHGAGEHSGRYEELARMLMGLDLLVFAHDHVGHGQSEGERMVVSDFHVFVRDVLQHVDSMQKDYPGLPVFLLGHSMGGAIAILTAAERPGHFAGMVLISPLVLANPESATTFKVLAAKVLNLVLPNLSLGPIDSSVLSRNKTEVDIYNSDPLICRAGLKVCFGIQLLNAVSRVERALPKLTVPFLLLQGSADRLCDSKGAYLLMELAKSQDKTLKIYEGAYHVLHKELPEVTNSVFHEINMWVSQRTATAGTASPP

[2] = molecular target: T2, hMGL (recombinant hexa-histidine-tagged human MGL) (Homo sapiens, UniProt Q99685); test: Fluorescence-based AHMMCE hydrolysis assay, E. coli lysate containing hMGL; assay type: biochemical; details: for hMGL inhibition potency (in words): E. coli lysate containing hMGL, 3-hr incubation, AHMMCE
T2 sequence (Q99685 1-303): T1 sequence (Q99685 1-303)
Procedure, shortened: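 Test compound was preincubated 15 min at room temperature with E. coli lysate containing hMGL (175 ng total protein) in 50 mM Tris-HCl pH 7.4 with 8% DMSO. AHMMCE was then added (20 μM final) and fluorescence (360/460 nm) read every 15 min for 3 hr. HMC formed at 2 h was quantified against an HMC standard curve, and IC50 was fitted by nonlinear regression.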

[3] = molecular target: T3, hMGL cysteine residues (Homo sapiens, UniProt Q99685); test: MALDI-TOF MS of tryptic digest of NAM-treated hMGL; details: for Relative Alkylation of Cys39: percent alkylation of Cys39 relative to Cys208
T3 sequence (Q99685 1-303): T1 sequence (Q99685 1-303)
Procedure, shortened: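 Purified His-tagged hMGL (3 μM) was incubated 1 hr at room temperature in 10 mM Tris-HCl pH 8.0 with test compound at set molar ratios. It was desalted into 50 mM ammonium bicarbonate with 0.02% CYMAL, pH 8.0, then trypsin-digested overnight, either directly or after DTT (17 mM, 30 min) and iodoacetamide (55 mM, 1 hr, dark). Digests were analysed by MALDI-TOF MS with CHCA matrix.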

[4] = tested on: recombinant MGL; details: read-out: IC50, recombinant MGL; time-dependent; ref Alexander and Cravatt, 2006; cited from earlier work
[5] = inhibitor:hMGL molar ratio 3.3:1
[6] = inhibitor:hMGL molar ratio 8.3:1

Compound	hMGL Inhibition (%) 10 min ([1]; inhibitor:hMGL molar ratio 1:1)	hMGL Inhibition (%) 10 min [1, 5]	hMGL Inhibition (%) 10 min [1, 6]	hMGL inhibition potency (in words) [2]	also measured
CN(C)C(=O)n1nnc(Cc2ccc(-c3ccccc3)cc2)n1 [AM6701, 5-((biphenyl-4-yl)methyl)-N,N-dimethyl-2H-tetrazole-2-carboxamide]	72%	85%	91%		
CN(C)C(=O)n1nnnc1Cc1ccc(-c2ccccc2)cc1 [AM6702, 5-((biphenyl-4-yl)methyl)-N,N-dimethyl-1H-tetrazole-1-carboxamide]				nM range	
CCCCC/C=C\C/C=C\C/C=C\C/C=C\CCCCN1C(=O)C=CC1=O [NAM, N-arachidonylmaleimide]	51%	80%	82%	markedly less potent	extent of hMGL inhibition at large molar excesses ([2]; large molar NAM excesses (Figure 1C)): completely; hMGL Inhibition (%) 10 min ([1]; inhibitor:hMGL molar ratio 33:1): 84%; hMGL inhibition achieved with partial alkylation of Cys215 and/or Cys249 ([1]; molar ratio not stated at the place): ~ 80%; Relative Alkylation of Cys208 ([3]; NAM:hMGL ratio 8.3:1): 0%; Relative Alkylation of Cys39 ([3]; NAM:hMGL ratio 8.3:1): 0%; Relative Alkylation of Cys39 ([3]; NAM:hMGL ratio 33:1): 100% ^(a); Relative Alkylation of Cys208 ([3]; NAM:hMGL ratio 33:1, relative to Cys39/Cys208 pair): 0% ^(a)
LY2183240					IC50 [4]: ~5.3 nM
